The source made the active and inactive calls. No cut-off for these calls is given here.
Target: Signal transducer and activator of transcription 3 (Homo sapiens) (UniProt P40763)
Test: Inhibition of STAT3C-mediated transcription in human Hs578T cells at 1 uM after 24 hrs by luciferase reporter gene assay
Type: cell-based
Settings: Hs-578T
Procedure, shortened: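 HS578T cells co-transfected with a constitutively active STAT3 (STAT3C) expression vector and the APRE-Luc reporter. Treated at 1 μM for 24 h, with JAK2 inhibitor AZD1480 for comparison. Luciferase measured; mean ± SD of triplicates.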

Sequence of Signal transducer and activator of transcription 3 (Homo sapiens) (P40763 whole entry): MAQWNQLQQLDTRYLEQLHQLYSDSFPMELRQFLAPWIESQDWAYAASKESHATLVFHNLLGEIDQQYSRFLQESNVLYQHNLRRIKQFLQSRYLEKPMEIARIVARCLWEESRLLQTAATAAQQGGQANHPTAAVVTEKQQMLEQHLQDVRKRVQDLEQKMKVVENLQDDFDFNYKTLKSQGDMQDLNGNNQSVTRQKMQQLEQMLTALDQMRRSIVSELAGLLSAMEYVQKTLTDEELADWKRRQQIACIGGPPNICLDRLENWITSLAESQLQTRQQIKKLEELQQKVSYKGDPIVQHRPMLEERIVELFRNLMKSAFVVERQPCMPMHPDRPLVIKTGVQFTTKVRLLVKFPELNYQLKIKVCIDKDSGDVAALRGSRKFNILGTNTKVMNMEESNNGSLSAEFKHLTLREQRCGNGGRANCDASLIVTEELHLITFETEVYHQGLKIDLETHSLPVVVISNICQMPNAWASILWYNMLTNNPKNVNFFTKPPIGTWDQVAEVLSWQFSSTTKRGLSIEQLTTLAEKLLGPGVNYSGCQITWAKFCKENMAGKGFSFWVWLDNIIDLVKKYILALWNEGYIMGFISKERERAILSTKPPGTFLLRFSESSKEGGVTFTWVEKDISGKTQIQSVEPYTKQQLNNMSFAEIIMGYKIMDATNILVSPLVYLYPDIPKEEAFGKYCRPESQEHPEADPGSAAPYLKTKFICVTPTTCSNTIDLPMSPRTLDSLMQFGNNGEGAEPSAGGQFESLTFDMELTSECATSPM

Cc1cc(Nc2nc(N[C@@H](C)c3ncc(F)cn3)ncc2Cl)[nH]n1
inhibition: Active

— ChEMBL document CHEMBL3352378, “Novel carbazole inhibits phospho-STAT3 through induction of protein-tyrosine phosphatase PTPN6” (J Med Chem, 2014)
